Experimental data: ChEMBL document CHEMBL4673258, “Discovery of IPN60090, a Clinical Stage Selective Glutaminase-1 (GLS-1) Inhibitor with Excellent Pharmacokinetic and Physicochemical Properties” (J Med Chem, 2020)

How the values were obtained:
[1] = rat, microsomes, 0.75 h, 1 µM
[2] = Intrinsic clearance in dog hepatocytes […] at 2 uM measured after 15 to 120 mins by LC-MS analysis; assay type: ADME, cell-based, Canis lupus familiaris, Hepatocyte; settings: time 15-120 min
Procedure, shortened: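 Hepatocytes at 2×10^6 viable cells/mL, mixed with an equal volume of 2 μM compound in KHB buffer. Incubated at 37 °C and quenched with ACN at 0, 15, 30, 60 and 120 min. Analysed by LC/MS, with percent remaining from peak area ratio to internal standard against 0 min. Half-life from a single-phase exponential fit.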

[3] = Permeability across apical to basolateral side in human Caco-2 cells at 10 uM measured after 90 mins by LC-MS/MS analysis; assay type: ADME, cell-based
Procedure, shortened: (§1)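 Caco-2 monolayers grown 21–28 days on polycarbonate filter inserts, with TEER and Lucifer Yellow checked before and after. Compound at 10 μM in HBSS with 25 mM HEPES, pH 7.4. Run A→B and B→A at 37 °C for 90 min. Receiver and donor samples quantified by LC-MS/MS.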

[4] = Permeability across basolateral to apical side in human Caco-2 cells at 10 uM measured after 90 mins by LC-MS/MS analysis; assay type: ADME, cell-based
Procedure, shortened: as §1

[5] = human, microsomes, 0.75 h, 1 µM

Compound O=C(Cc1cccc(OC(F)(F)F)c1)Nc1ccc(CCCCc2nnc(NC(=O)Cc3ccccn3)s2)nn1 has a CLH [1] of 203 mL/min.
For O=C(Cc1cccc(OC(F)(F)F)c1)Nc1ccc(CCCCn2cc(C(=O)NCc3ccccn3)nn2)nn1, the CLH [1] was 162 mL/min.
In the case of CNC(=O)c1cn(C[C@H](F)CCc2ccc(NC(=O)Cc3cc(-c4cccc(OC(F)(F)F)c4)ccn3)nn2)nn1, the CLint [2] is reported as 12 mL/min/kg, the permeability [3] is reported as 5.8 10^-6 cm/s and the permeability [4] is reported as 21 10^-6 cm/s.
In the case of O=C(Cc1ccccc1)Nc1ccc(CCCCn2cc(C(=O)NCc3ccccc3)nn2)nn1, the CLH [1] is reported as 128 mL/min.
For CNC(=O)c1cn(C[C@H](F)CCc2ccc(NC(=O)Cc3cc(C(F)(F)F)ccn3)nn2)nn1, the CLH [5] was 0.2 mL/min.
For O=C(Cc1ccccn1)Nc1ccc(CCCCn2cc(C(=O)NCc3cccc(OC(F)(F)F)c3)nn2)nn1, the CLH [1] was 283 mL/min.
